The values that follow come from ChEMBL document CHEMBL4411301, “Design, Biological Evaluation, and Molecular Modeling of Tetrahydroisoquinoline Derivatives: Discovery of A Potent P-Glycoprotein Ligand Overcoming Multidrug Resistance in Cancer Stem Cells” (J Med Chem, 2019).

Format in all cases: cell-based
For data set [1], the target named is ATP-dependent translocase ABCB1 (Homo sapiens, UniProt P08183). The experiment in a line: Inhibition of MDR1 (unknown origin) expressed in MDCK cells assessed as increase in calcein-AM accumulation after 30 mins by calcein-AM dye based fluorescence assay. A digest of the protocol:
(§1)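 MDCK-MDR1 or MDCK-MRP1 cells seeded at 30,000/well and grown to confluence overnight. Compound (0.1–100 µM final, in medium) incubated 30 min at 37 °C, then calcein-AM added (2.5 µM final) for 30 min. Cells washed with ice-cold PBS and read at ex 485/em 535 nm. EC50 fitted from % fluorescence increase over untreated vs log dose. Mean ± SEM, three experiments in triplicate.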

Data set [2] addresses Multidrug resistance-associated protein 1 (Homo sapiens, UniProt P33527). The data set is described as follows: Inhibition of MRP1 (unknown origin) expressed in MDCK cells assessed as increase in calcein-AM accumulation incubated for 30 mins by calcein-AM dye based fluorescence assay. Summed up: as §1
Data set [3] has as its target T1, Broad substrate specificity ATP-binding cassette transporter ABCG2 (Homo sapiens, UniProt Q9UNQ0).
T1 sequence (Q9UNQ0 whole entry): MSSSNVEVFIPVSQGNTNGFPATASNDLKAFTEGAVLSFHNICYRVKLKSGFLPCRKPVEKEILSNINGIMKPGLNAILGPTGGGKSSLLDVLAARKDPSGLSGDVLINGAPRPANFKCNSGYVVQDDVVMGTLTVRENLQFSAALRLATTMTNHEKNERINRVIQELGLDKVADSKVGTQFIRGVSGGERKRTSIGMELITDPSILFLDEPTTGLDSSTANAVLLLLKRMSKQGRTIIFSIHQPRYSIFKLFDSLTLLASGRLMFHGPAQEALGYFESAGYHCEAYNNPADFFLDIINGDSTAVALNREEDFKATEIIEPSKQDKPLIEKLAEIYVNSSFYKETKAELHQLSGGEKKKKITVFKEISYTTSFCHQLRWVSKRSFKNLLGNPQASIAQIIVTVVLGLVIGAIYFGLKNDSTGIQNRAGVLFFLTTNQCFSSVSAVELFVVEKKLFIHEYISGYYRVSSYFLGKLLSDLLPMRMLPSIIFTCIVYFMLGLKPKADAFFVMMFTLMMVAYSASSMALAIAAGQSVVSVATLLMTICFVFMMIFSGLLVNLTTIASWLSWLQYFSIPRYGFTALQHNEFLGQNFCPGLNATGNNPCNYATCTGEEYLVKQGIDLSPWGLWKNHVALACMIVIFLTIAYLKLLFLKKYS
The experiment in a line: Inhibition of BCRP (unknown origin) expressed in MDCK cells assessed as reduction in Hoechst 33342 efflux preincubated for 30 mins followed by Hoechst 3334 addition measured after 30 mins by fluorescence assay. Summed up: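 MDCK-BCRP monolayers (30,000 cells/well, confluent overnight) preincubated 30 min at 37 °C with compound (0.1–100 µM final). Hoechst 33342 then added (8 µM final) for 30 min. Cells fixed 20 min in 4% PFA, washed with ice-cold PBS and read at ex 340/em 485 nm. EC50 fitted from % fluorescence increase over basal vs log dose. Mean ± SEM, three experiments in triplicate.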

Data set [4] concerns the target MDR1 (ABCB1, P-glycoprotein) (Homo sapiens, UniProt P08183). The experiment in a line: Activity at MDR1 in human Caco2 cells assessed as efflux ratio of apparent permeability from basolateral to apical side over apical to basolateral side. The settings on record: Caco-2. Summed up: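 Caco-2 cells grown 21 days on filter inserts, then washed with HBSS and equilibrated 30 min at 37 °C. Compound at 100 µM added to the donor side and incubated 120 min at 37 °C. Papp in nm/s calculated as (VA/Area) × ([drug]acceptor/[drug]initial)/time, membrane area 0.11 cm2. BA/AB ratio from two independent experiments.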

ATP-dependent translocase ABCB1, sequence (P08183 whole entry): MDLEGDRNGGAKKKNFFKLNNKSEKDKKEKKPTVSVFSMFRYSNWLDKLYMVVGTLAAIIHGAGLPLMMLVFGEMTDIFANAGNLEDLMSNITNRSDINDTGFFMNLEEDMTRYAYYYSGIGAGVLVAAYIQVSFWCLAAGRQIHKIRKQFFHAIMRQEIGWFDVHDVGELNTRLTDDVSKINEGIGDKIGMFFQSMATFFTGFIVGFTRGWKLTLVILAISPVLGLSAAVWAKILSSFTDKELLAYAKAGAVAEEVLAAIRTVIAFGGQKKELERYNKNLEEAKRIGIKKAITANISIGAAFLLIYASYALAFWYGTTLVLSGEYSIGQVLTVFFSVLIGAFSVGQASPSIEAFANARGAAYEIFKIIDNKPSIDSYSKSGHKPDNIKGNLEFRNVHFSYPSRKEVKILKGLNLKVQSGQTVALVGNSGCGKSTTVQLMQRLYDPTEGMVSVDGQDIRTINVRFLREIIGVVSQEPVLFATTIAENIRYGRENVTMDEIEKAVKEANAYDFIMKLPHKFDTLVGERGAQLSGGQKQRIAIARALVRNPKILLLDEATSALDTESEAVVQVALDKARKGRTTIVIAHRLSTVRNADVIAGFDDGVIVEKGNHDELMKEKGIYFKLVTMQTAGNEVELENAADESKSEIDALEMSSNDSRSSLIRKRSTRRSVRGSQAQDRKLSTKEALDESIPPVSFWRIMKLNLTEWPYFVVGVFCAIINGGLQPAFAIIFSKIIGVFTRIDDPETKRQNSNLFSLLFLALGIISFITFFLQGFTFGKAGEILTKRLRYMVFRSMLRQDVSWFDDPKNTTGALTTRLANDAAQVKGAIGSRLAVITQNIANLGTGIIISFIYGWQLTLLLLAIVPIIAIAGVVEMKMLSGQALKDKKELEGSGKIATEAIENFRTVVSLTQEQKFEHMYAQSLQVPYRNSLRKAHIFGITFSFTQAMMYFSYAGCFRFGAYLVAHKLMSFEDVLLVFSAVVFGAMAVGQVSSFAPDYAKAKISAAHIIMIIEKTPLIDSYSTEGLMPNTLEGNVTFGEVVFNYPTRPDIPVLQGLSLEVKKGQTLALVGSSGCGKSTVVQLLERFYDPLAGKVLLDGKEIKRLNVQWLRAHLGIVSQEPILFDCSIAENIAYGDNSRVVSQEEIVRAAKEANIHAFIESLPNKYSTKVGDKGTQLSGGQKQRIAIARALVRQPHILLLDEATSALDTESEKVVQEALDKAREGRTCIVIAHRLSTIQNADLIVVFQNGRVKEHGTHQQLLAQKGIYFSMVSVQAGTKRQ
MDR1 (ABCB1, P-glycoprotein), sequence (P08183 whole entry): as above
Multidrug resistance-associated protein 1, sequence (P33527 whole entry): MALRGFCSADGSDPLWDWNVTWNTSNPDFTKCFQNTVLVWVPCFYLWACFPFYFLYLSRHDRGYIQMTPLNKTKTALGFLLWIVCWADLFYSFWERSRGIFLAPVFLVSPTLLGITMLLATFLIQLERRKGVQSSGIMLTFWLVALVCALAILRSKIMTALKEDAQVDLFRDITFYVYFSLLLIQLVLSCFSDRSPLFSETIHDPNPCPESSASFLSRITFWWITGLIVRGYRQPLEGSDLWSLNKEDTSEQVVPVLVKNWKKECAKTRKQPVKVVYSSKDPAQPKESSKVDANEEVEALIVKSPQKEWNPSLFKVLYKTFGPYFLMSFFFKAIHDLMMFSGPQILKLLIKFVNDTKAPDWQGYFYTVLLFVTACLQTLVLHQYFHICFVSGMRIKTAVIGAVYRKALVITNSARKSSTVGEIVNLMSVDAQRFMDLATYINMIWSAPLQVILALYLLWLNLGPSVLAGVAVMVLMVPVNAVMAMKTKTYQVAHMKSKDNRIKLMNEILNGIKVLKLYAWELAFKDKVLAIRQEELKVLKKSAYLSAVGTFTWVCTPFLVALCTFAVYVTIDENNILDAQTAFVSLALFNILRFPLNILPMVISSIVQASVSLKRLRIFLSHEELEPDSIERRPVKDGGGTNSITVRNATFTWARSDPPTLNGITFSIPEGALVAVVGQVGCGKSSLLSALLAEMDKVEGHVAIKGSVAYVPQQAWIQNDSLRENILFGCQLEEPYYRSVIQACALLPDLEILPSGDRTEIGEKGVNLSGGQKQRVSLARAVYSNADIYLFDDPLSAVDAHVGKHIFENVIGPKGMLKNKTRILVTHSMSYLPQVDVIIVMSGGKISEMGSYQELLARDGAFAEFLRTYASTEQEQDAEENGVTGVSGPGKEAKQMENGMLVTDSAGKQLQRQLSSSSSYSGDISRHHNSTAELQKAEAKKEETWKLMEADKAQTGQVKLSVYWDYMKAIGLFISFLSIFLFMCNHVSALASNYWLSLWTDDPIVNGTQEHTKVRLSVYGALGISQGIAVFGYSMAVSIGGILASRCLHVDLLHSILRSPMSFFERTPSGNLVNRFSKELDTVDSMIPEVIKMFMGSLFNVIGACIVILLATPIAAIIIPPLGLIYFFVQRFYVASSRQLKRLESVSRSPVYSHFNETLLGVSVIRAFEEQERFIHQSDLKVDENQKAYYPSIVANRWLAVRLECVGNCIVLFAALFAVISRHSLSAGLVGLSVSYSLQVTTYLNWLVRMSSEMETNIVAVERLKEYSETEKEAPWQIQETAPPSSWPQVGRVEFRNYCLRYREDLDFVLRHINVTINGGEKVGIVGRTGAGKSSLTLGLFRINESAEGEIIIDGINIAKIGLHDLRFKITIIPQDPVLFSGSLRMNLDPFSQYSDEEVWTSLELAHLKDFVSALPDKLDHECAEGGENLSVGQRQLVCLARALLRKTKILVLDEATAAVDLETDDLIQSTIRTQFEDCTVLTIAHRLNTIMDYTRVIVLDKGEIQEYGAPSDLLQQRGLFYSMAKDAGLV

The term EC50 denotes the concentration giving half of the maximal effect. By efflux ratio is commonly meant the permeability from basolateral to apical divided by that in the opposite direction, in the common usage. As for `COc1cc2c(cc1OC)CN(Cc1ccc(-c3ccc4[nH]ncc4c3)cc1)CC2`, the EC50 was 900 nM in data set [1] (read-out: EC50), “Not Active” in data set [2] and “Not Active” in data set [3] (mdck). Besides, in data set [4], the efflux ratio was 12.
In the case of `COc1cc2c(cc1OC)CN(Cc1ccc(-c3ccc(O)cc3)cc1)CC2`, the efflux ratio in data set [4] amounted to 1.3.
For the compound `COc1cc2c(cc1OC)CN(Cc1ccc(-c3ccc4[nH]cnc4c3)cc1)CC2`, the EC50 in data set [1] (read-out: EC50) is 6930 nM; in data set [2], “Not Active”; in data set [3] (mdck) it was “Not Active”. The efflux ratio in data set [4] stood at 9.2.
For the compound `CCNC(=O)Nc1ccc(-c2ccc(CN3CCc4cc(OC)c(OC)cc4C3)cc2)cc1`, the values for the EC50 in data set [1] (read-out: EC50), in data set [2] and in data set [3] (mdck) were 1700 nM, “Not Active” and “Not Active”, respectively. Further, the efflux ratio in data set [4] stood at 9.3.
In the case of `COc1cc2c(cc1OC)CN(Cc1ccc(-c3ccc(NC(C)=O)cc3)cc1)CC2`, the EC50 in data set [1] (read-out: EC50) is 1520 nM; in data set [2], “Not Active”; in data set [3] (mdck) it was “Not Active”. For the same compound, the efflux ratio in data set [4] stood at 13.6.
Consider `COc1cc2c(cc1OC)CN(Cc1ccc(-c3ccc4c(ccn4S(=O)(=O)c4ccccc4)c3)cc1)CC2`, for which the figures for the EC50 in data set [1] (read-out: EC50), in data set [2] and in data set [3] (mdck) were 19200 nM, “Not Active” and “Not Active”, respectively. Also, the efflux ratio in data set [4] came out at 4.2.
Take `CCCNC(=O)Nc1ccc(-c2ccc(CN3CCc4cc(OC)c(OC)cc4C3)cc2)cc1`: the EC50 in data set [1] (read-out: EC50) is 1100 nM; in data set [2], “Not Active”; in data set [3] (mdck), “Not Active”. For the same compound, the efflux ratio in data set [4] was found to be 17.6.
For the compound `COc1cc2c(cc1OC)CN(Cc1ccc(-c3ccc4[nH]ccc4c3)cc1)CC2`, the EC50 in data set [1] (read-out: EC50) was 21200 nM; in data set [2] it was “Not Active”; in data set [3] (mdck), “Not Active”. In data set [4], the efflux ratio was 1.9.
On to `COc1cc2c(cc1OC)CN(Cc1ccc(-c3ccc4c(c3)C(=O)C(=O)N4)cc1)CC2`, for which the values for the EC50 in data set [1] (read-out: EC50), in data set [2] and in data set [3] (mdck) were 21400 nM, “Not Active” and “Not Active”, respectively. The efflux ratio in data set [4] amounted to 8.1.
For `COc1cc2c(cc1OC)CN(Cc1ccc(-c3ccc4[nH]c(=O)[nH]c4c3)cc1)CC2`, the figures for the EC50 in data set [1] (read-out: EC50), in data set [2] and in data set [3] (mdck) were 29500 nM, “Not Active” and “Not Active”, respectively. Further, the efflux ratio in data set [4] came out at 15.
On to `COc1cc2c(cc1OC)CN(Cc1ccc(-c3ccc(NS(=O)(=O)c4ccccc4)cc3)cc1)CC2`, for which the values for the EC50 in data set [1] (read-out: EC50), in data set [2] and in data set [3] (mdck) were 870 nM, “Not Active” and “Not Active”, respectively. Also, the efflux ratio in data set [4] worked out at 15.
Regarding `CNC(=O)Nc1ccc(-c2ccc(CN3CCc4cc(OC)c(OC)cc4C3)cc2)cc1`, the figures for the EC50 in data set [1] (read-out: EC50), in data set [2] and in data set [3] (mdck) were 3100 nM, “Not Active” and “Not Active”, respectively. The efflux ratio in data set [4] was determined as 12.8.
Take `COc1cc2c(cc1OC)CN(Cc1ccc(-c3ccc(NC(=O)c4ccccc4)cc3)cc1)CC2`: the EC50 result in data set [1] (mdck), in data set [2] and in data set [3] (mdck) was “Not Active” in each case. Moreover, the efflux ratio in data set [4] amounted to 19.9.
Regarding `CCCCNC(=O)Nc1ccc(-c2ccc(CN3CCc4cc(OC)c(OC)cc4C3)cc2)cc1`, the EC50 in data set [1] (read-out: EC50) was 320 nM; in data set [2], “Not Active”; in data set [3] (read-out: EC50), 46000 nM. Moreover, the efflux ratio in data set [4] was determined as 12.8.
`COc1cc2c(cc1OC)CN(Cc1ccc(-c3ccc(NS(C)(=O)=O)cc3)cc1)CC2`: the half-maximal effective concentration (EC50) in data set [1] (read-out: EC50) is 5200 nM; in data set [2], “Not Active”; in data set [3] (mdck), “Not Active”. Besides, the efflux ratio in data set [4] stood at 5.
With `COc1cc2c(cc1OC)CN(Cc1ccc(-c3ccc(NC(=O)Nc4ccccc4)cc3)cc1)CC2`, the EC50 in data set [1] (read-out: EC50) is 980 nM; in data set [2], “Not Active”; in data set [3] (mdck), “Not Active”. Besides, the efflux ratio in data set [4] is above 20.
For the compound `COc1cc2c(cc1OC)CN(Cc1ccc(-c3ccc4c(c3)C(N3CCc5cc(OC)c(OC)cc5C3)C(=O)N4)cc1)CC2` (centres undefined), the EC50 is 1200 nM in data set [1] (read-out: EC50), “Not Active” in data set [2] and 1800 nM in data set [3] (read-out: EC50). Further, the efflux ratio in data set [4] was determined as 8.5.
`COc1cc2c(cc1OC)CN(Cc1ccc(-c3ccc4c(c3)CC(=O)N4)cc1)CC2`: the values for the EC50 in data set [1] (read-out: EC50), in data set [2] and in data set [3] (mdck) were 1470 nM, “Not Active” and “Not Active”, respectively. Further, the efflux ratio in data set [4] worked out at 3.6.
